Compound activity: PubChem, Sanford-Burnham Center for Chemical Genomics
mIAP block: inhibitors of mouse IAP, primary screen, biochemical, luminescence, uHTS; 0.2% of 330,000 active; purified mouse IAP, CDP-Star luminescence, 30 min; inhibition, % at 10 µM; intestinal alkaline phosphatase [Mus musculus];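 active = inhibition of at least 40% at 10 µM in the primary screen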;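 also: plate controls were DMSO with enzyme for no effect and no enzyme wells for full effect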
bIAP activator: bovine intestinal alkaline phosphatase activators, primary screen, biochemical, bovine IAP, CDP-star luminescence; alkaline phosphatase, intestinal [Bos taurus]; purified bovine IAP, 30 min; active compounds read high; fold of DMSO-control signal, blank-subtracted; activation factor at 20 µM; 0.17% of 200,000 active; AID 1016, 2008;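 active = activation factor of 2 or more at 20 µM, a signal rise over negative controls twice the positive control's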
hIAP act: human IAP activators, primary screen, biochemical, luminescence, uHTS. Intestinal-type alkaline phosphatase (Homo sapiens), P09923. purified human IAP, CDP-Star luminescence, 30 min; active compounds read high; 1 = vehicle-only enzyme, 0 = enzyme-free background. activation factor at 10 µM. 0.16% of 330,000 active. AID 2524, 2010;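 active = activation factor of the enzyme at least 2-fold when tested at 20 µM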
Target sequence (P09923 whole entry, looked up): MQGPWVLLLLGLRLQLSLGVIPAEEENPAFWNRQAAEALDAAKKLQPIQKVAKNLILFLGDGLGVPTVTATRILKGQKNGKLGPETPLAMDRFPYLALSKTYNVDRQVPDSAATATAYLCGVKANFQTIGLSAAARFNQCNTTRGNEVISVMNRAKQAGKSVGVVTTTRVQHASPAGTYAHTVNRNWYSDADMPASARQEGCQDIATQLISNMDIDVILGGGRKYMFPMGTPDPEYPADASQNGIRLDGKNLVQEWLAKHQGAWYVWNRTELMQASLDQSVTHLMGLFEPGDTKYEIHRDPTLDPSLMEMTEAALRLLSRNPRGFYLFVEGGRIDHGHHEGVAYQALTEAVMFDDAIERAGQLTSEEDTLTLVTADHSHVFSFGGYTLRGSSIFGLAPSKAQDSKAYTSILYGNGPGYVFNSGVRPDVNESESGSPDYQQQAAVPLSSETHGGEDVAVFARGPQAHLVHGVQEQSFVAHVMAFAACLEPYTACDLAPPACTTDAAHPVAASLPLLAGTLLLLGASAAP
hIAP inh: human IAP inhibitors, primary screen, biochemical, luminescence, uHTS | inhibition, % at 10 µM | 0.12% of 330,000 active | purified IAP, CDP-Star luminescence, 30 min | Intestinal-type alkaline phosphatase (Homo sapiens), P09923;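 active = inhibition reaching a set limit with compound at 10 µM in the primary screen, cut at about 35% in these data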;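 also: plate controls were DMSO wells with enzyme for no effect and no-enzyme buffer wells for full effect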
bIAP inh: bovine intestinal alkaline phosphatase inhibitors, primary screen, selectivity assay for TNAP inhibitor project, biochemical, bovine IAP, CDP-star luminescence; alkaline phosphatase, intestinal [Bos taurus]; purified bovine IAP, 30 min; AID 1019, 2008; inhibition, % at 20 µM; 190,000 tested, under 10 active;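 active = over 50% inhibition of intestinal alkaline phosphatase at 20 µM in the single-dose screen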
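Assay system – bovine IAP enzyme · Quantity – bovine IAP at 1/65,000,000 final dilution · Detection – CDP-star luminescence signal · Times – 30 min reaction at room temperature · Also added – CDP-star substrate at 30 µM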
mIAP activ: activators of mouse IAP, primary screen, biochemical, luminescence, uHTS; AID 2805, 2010; muIAP, CDP-Star luminescence, 30 min; active compounds read high; 1 = vehicle-only enzyme signal, 0 = enzyme-free wells; activation factor at 10 µM; 0.24% of 330,000 active;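 active = activation factor of at least 2 at 20 µM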
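System: Mouse IAP enzyme | Also added: CDP-Star substrate | Dosing: Compounds dispensed in DMSO | Schedule: 30 min enzyme-substrate-compound incubation at room temperature | Technique: Chemiluminescence readout | Control set: DMSO-only wells and no-enzyme negative control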
mIAP inh conf: inhibitors of mouse IAP, confirmation, biochemical, luminescence, single concentration; 4.7% of 11,000 active; inhibition, % at 10 µM; shares compounds with mIAP block; purified mouse IAP, CDP-Star luminescence, 30 min;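 active = inhibition of at least 40% at 10 µM in either of the two replicates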;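 also: plate controls were DMSO wells with enzyme for no effect and buffer wells lacking enzyme for full effect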
* marks the source's active call; other numbers are inactive results; i = inactive; x = no result shown. Shown are actives, neighbours in structure and some others; about 0.79% of the full set was active somewhere.

SMILES	mIAP block	bIAP activator	hIAP act	hIAP inh	bIAP inh	mIAP activ	mIAP inh conf
FC(F)Sc1ccc(NC(=S)NC(c2ccccc2)c2ccccc2)cc1	i	0.9	1.7	-72	13	12*	-277
O=C(CNc1cccc2ccccc12)N/N=C/c1ccc(C(=O)O)cc1	20	0.9	0.9	10	13	0.8	x
CCC(C)(C(=O)NC1CCCC1)N(C(=O)CC1NC(=O)NC1=O)c1c(C)n(C)n(-c2ccccc2)c1=O (stereo unspecified)	0	1	0.96	4	3	1	x
CCCCNC(=O)C(C1CCCCC1)N(CCN(C)C)C(=O)CCCN1C(=O)NC(c2ccc(-c3ccccc3)cc2)C(C(=O)OCc2ccccc2)=C1C (stereo unspecified)	-168	x	x	x	x	2.7*	-148
CC(=O)c1ccc(N(C(=O)c2ccco2)C(C(=O)NC2CCCC2)c2cccs2)cc1 (stereo unspecified)	6	x	0.97	3	x	0.94	x
O=C(CCN1C(=O)/C(=C/c2ccco2)SC1=S)Nc1ccc(O)cc1C(=O)O	69*	x	1	-3	x	0.31	78*
COc1cc(C=C2C(=O)c3ccccc3C2=O)ccc1O	27	x	0.68	32	x	0.73	x
CCOC(=O)Cn1ccc(NC(=O)COc2ccc(F)cc2)n1	3	x	1	-4	x	0.97	x
CCN1C(=O)/C(=C2\SC(=S)N(NC(=O)c3cccnc3)C2=O)c2ccccc21	49*	x	1.2	-18	x	0.51	64*
COc1ccccc1CN1CC(C(=O)NCc2cc(F)ccc2C)CCC1=O (stereo unspecified)	-1	x	0.82	18	x	1	x
O=C(Nc1ccccc1)Nc1ccc2c(c1)CCC2	-118	x	0.92	8	x	2.2*	-95
CCCNC(=O)c1ccc2c(=O)n(Cc3ccco3)c(=S)[nH]c2c1	64*	1	0.97	3	0	0.36	66*
CCCC1=NN2C(=N)/C(=C\c3cc(C)n(Cc4ccccc4)c3C)C(=O)N=C2S1	0	x	0.99	1	x	1	x
O=C(NCc1csc2ccccc12)Nc1cc(Cl)cc(Cl)c1	-271	x	0.96	4	x	3.7*	-145
COc1ccccc1S(=O)(=O)NCc1ccc(C(=O)NC2CCC(O)CC2)cc1 (stereo unspecified)	14	x	1.1	-7	x	0.86	x
O=C1NC(=Nc2ccc(O)cc2)S/C1=C\C=C\c1ccco1	69*	x	0.95	5	x	0.31	88*
NC(=O)c1c(NC(=O)C(=O)N2CCOCC2)sc2c1CCC2	5	x	0.87	13	x	0.95	x
Oc1cc(O)c2c(c1)O[C@H](c1ccc(O)c(O)c1)[C@H](O)C2	82*	x	0.81	19	x	0.18	62*
Cc1onc(-c2c(F)cccc2Cl)c1C(=O)O/N=C(\N)c1ccc([N+](=O)[O-])o1	0	x	0.87	13	x	1	x
CCOC(=O)c1cccnc1SCc1cc(=O)n2ccccc2n1	-4	0.8	0.98	2	16	1	x
CCOc1ccc(CNC(=O)C2CCN(c3nnc(C)c4c(C)n(-c5ccc(C)cc5)nc34)CC2)cc1	14	x	1.5	-47	x	0.86	x
CC(C)NCc1nnc(-c2ccccc2Cl)o1	1	1	0.88	12	-2	0.99	x
CC(=O)Nc1ccc(-c2csc(NC(=O)C3CSC4(C)CCC(=O)N34)n2)cc1 (stereo unspecified)	8	x	1	-4	x	0.92	x
